Experiment [1] deals with Mus musculus. As to the kind of experiment: Antimalarial effect against trophozoite-induced Plasmodium berghei in mice (Mus musculus) after subcutaneous administration dose of 2.5 mg/kg. It counts as functional.
The species entered for experiment [2] is Mus musculus. In words: Daily dose required for 90% parasitaemia in trophozoite induced Plasmodium berghei in 21 mice. It counts as functional. A digest of the protocol:
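Oral suppressive test in mice against a normal drug-sensitive P. berghei strain. Drug given continuously in the diet for six consecutive days, with doses as free base equivalent. SD90 is the daily dose (mg/kg) giving 90% suppression of parasitemia versus control mice, estimated graphically on semilog paper.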

Experiment [3] concerns Plasmodium berghei. In words: Antimalarial effect against trophozoite-induced Plasmodium berghei in mice (Mus musculus) at 5 mg/kg subcutaneous dose. It counts as functional.
Experiment [4] has as its system Mus musculus. As to the kind of experiment: Antimalarial effect against trophozoite-induced Plasmodium berghei in mice (Mus musculus) after subcutaneous administration dose of 20 mg/kg; 4 survived after 60 days of postinfection. It counts as functional.
Experiment [5] deals with Mus musculus. As to the kind of experiment: Antimalarial effect against trophozoite-induced Plasmodium berghei in mice (Mus musculus) after subcutaneous administration dose of 10 mg/kg; 1 survived after 60 days of post infection. The format is functional.
The subject of experiment [6] is L1210. In words: Molar concentration required to reduce the number of L1210 cells by 50% after incubation for 2 days. The format is functional, Mus musculus. The settings on record: read-out: ID50 (the source's name). A digest of the protocol:
(§1)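 L1210 leukemia cells in tissue culture exposed to drug for 2 days. ID50 is the molar concentration that reduces L1210 cell number by 50%. Mithramycin is the reference drug.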

The test system of experiment [7] is Mus musculus. As to the kind of experiment: Antimalarial effect against trophozoite-induced Plasmodium berghei in mice (Mus musculus) after subcutaneous administration dose of 320 mg/kg; 3 survived after 60 days of postinfection. The format is functional.
For experiment [8], the system named is Plasmodium berghei. As to the kind of experiment: Antimalarial effect against trophozoite-induced Plasmodium berghei in mice (Mus musculus) at 320 mg/kg subcutaneous dose. The format is functional. The settings on record: 320 mg/kg.
For experiment [9], the system named is Mus musculus. As to the kind of experiment: Antimalarial effect against trophozoite-induced Plasmodium berghei in mice (Mus musculus) after subcutaneous administration dose of 320 mg/kg; 1 survived after 60 days of post infection.
In experiment [10] the test system is Plasmodium berghei. In words: Antimalarial effect against trophozoite-induced Plasmodium berghei in mice (Mus musculus) at 40 mg/kg subcutaneous dose. It counts as functional.
Experiment [11] concerns Plasmodium berghei. In words: Antimalarial effect against trophozoite-induced Plasmodium berghei in mice (Mus musculus) at 80 mg/kg subcutaneous dose. It counts as functional.
Experiment [12] deals with Plasmodium berghei. In words: Antimalarial effect against trophozoite-induced Plasmodium berghei in mice (Mus musculus) after subcutaneous dose of 10 mg/kg. It counts as functional.
For experiment [13], the system named is Plasmodium berghei. In words: Antimalarial effect against trophozoite-induced Plasmodium berghei in mice (Mus musculus) at 20 mg/kg subcutaneous dose. It counts as functional.
For experiment [14], the system named is Mus musculus. In words: Antimalarial effect against trophozoite-induced Plasmodium berghei in mice (Mus musculus) after subcutaneous after 60 days. The format is functional.
Experiment [15] deals with Mus musculus. As to the kind of experiment: Antimalarial effect against trophozoite-induced Plasmodium berghei in mice (Mus musculus) after subcutaneous administration dose of 40 mg/kg; 1 survival after 60 days. It counts as functional.
Experiment [16] deals with Mus musculus. In words: Antimalarial effect against trophozoite-induced Plasmodium berghei in mice (Mus musculus) after subcutaneous administration dose of 80 mg/kg; 4 survived after 60 days of post infection. The format is functional.
The test system of experiment [17] is Mus musculus. In words: (§2) Antimalarial effect against trophozoite-induced Plasmodium berghei in mice (Mus musculus) after subcutaneous administration dose of 20 mg/kg. The format is functional.
The subject of experiment [18] is Mus musculus. In words: Antimalarial effect against trophozoite-induced Plasmodium berghei in mice (Mus musculus) after subcutaneous administration dose of 10 mg/kg. The format is functional.
Experiment [19] deals with Mus musculus. The description is as §2. The format is functional. This is another data set of the same source.
In experiment [20] the test system is Mus musculus. In words: Antimalarial effect against trophozoite-induced Plasmodium berghei in mice (Mus musculus) after subcutaneous administration dose of 5 mg/kg. It counts as functional.
Experiment [21] deals with L1210. In words: Molar concentration required to reduce the number of L1210 cells by 50% after incubation for 2 days (exp 2. The format is functional. The conditions noted are these: Mus musculus, L1210, 48 h; read-out: ID50 (the source's name). The procedure, abridged: as §1
The subject of experiment [22] is Mus musculus. As to the kind of experiment: Antimalarial effect against trophozoite-induced Plasmodium berghei in mice (Mus musculus) after subcutaneous administration dose of 40 mg/kg. It counts as functional.
The subject of experiment [23] is Mus musculus. In words: Antimalarial effect against trophozoite-induced Plasmodium berghei in mice (Mus musculus) after subcutaneous administration dose of 20 mg/kg; 3 survived after 60 days of post infection. It counts as functional.
Experiment [24] concerns Mus musculus. As to the kind of experiment: Antimalarial effect against trophozoite-induced Plasmodium berghei in mice (Mus musculus) after subcutaneous administration dose of 160 mg/kg; 3 survived after 60 days of postinfection. It counts as functional.
Experiment [25] deals with Mus musculus. In words: Antimalarial effect against trophozoite-induced Plasmodium berghei in mice (Mus musculus) after subcutaneous administration dose of 160 mg/kg; 4 survived after 60 days of post infection. The format is functional.
In experiment [26] the test system is Mus musculus. In words: Antimalarial effect against trophozoite-induced Plasmodium berghei in mice (Mus musculus) after subcutaneous administration dose of 160 mg/kg. It counts as functional.
Experiment [27] relates to Mus musculus. In words: Antimalarial effect against trophozoite-induced Plasmodium berghei in mice (Mus musculus) after subcutaneous administration dose of 640 mg/kg. It counts as functional.
Experiment [28] concerns Mus musculus. As to the kind of experiment: Antimalarial effect against trophozoite-induced Plasmodium berghei in mice (Mus musculus) after subcutaneous administration dose of 320 mg/kg. It counts as functional.
For experiment [29], the system named is Mus musculus. In words: Antimalarial effect against trophozoite-induced Plasmodium berghei in mice (Mus musculus) after subcutaneous administration dose of 80 mg/kg; 1 survived after 60 days. The format is functional.
The test system of experiment [30] is Mus musculus. As to the kind of experiment: Antimalarial effect against trophozoite-induced Plasmodium berghei in mice (Mus musculus) after subcutaneous administration dose of 160 mg/kg; 4 survived after 60 days. It counts as functional.

Several values for one entry are separate records, joined by “and”; a condition that tells them apart may be missing. Equal values may be shown once.

`Cc1c(CN(N=O)c2ccc(Cl)c(Cl)c2)ccc2nc(N)nc(N)c12`: the “Delta MST” value in the experiment on Mus musculus [1] was 4.1 days; in the experiment on Plasmodium berghei [3] (5 mg/kg), 9.9 days and 10.5 days; with Mus musculus [4], 21.7 days and 24.9 days; in the experiment with Mus musculus [5], 12 days and 11.9 days. The SD90 in the experiment listed under Mus musculus [2] stood at 1.15 mg/kg/day. The IC50 came to 70 nM in the experiment with L1210 [6] (Mus musculus, L1210, 48 h) and 100 nM with L1210 [6].

For `CC(=O)O.Nc1nc(N)c2cc(CNc3ccccc3Cl)ccc2n1.O`, the SD90 in the experiment filed under Mus musculus [2] amounted to 8 mg/kg/day. The “Delta MST” value was 0.7 days with Plasmodium berghei [3]; 8.4 days in the experiment on Mus musculus [7]; 9.9 days and 8.4 days in the experiment with Plasmodium berghei [8]; 7.9 days with Mus musculus [9]; 3.1 days and 1.3 days in the experiment with Plasmodium berghei [10] (40 mg/kg); 7.7 days in the experiment with Plasmodium berghei [11]. The “Delta MST” value in the experiment with Plasmodium berghei [12] was 0.7 days. The IC50 in the experiment on L1210 [6] (Mus musculus, L1210, 48 h) was found to be 93 nM; in the experiment on L1210 [6] it was 68 nM.

With `CC1(C)N=C(N)N=C(N)N1c1ccc(Cl)cc1.Cl` [CHLORCYCLOGUANIL HYDROCHLORIDE], the “Delta MST” value in the experiment on Plasmodium berghei [13] was determined as 7.9 days; in the experiment on Mus musculus [14], 21.6 days; in the experiment with Mus musculus [15], 13.4 days; in the experiment on Plasmodium berghei [12] it was 4.9 days.

As to `CC(=O)O.COc1cc(NCc2ccc3nc(N)nc(N)c3c2C)cc(OC)c1OC.O`, the “Delta MST” value with Mus musculus [16] is 16.3 days and 14.7 days; in the experiment on Plasmodium berghei [10], 14.7 days; in the experiment with Plasmodium berghei [13] (20 mg/kg), 12 days and 11.5 days and 7.1 days; with Plasmodium berghei [11], 30.8 days. The compound further registered an SD90 in the experiment listed under Mus musculus [2] of 0.44 mg/kg/day. The IC50 was 11 nM in the experiment on L1210 [6] (Mus musculus, L1210, 48 h) and 20 nM in the experiment with L1210 [6].

For the compound `CC(=O)O.Nc1nc(N)c2c(Cl)c(CNc3ccc(Cl)cc3)ccc2n1.O`, the “Delta MST” value in the experiment on Mus musculus [17] is 16.9 days; with Mus musculus [1], 2.7 days; in the experiment with Mus musculus [18] (10 mg/kg), 6.9 days and 6.1 days; in the experiment with Mus musculus [19] it was 16.9 days and 17.4 days.

For the compound `CC(=O)O.Nc1nc(N)c2c(Cl)c(CNc3cccc(Br)c3)ccc2n1.O`, the “Delta MST” value in the experiment on Mus musculus [17] (20 mg/kg) was 8.5 days and 8.3 days; with Mus musculus [1] it was 1.5 days; with Mus musculus [20] it was 4.7 days; in the experiment on Mus musculus [22] (40 mg/kg), 11.3 days and 11.5 days and 11.7 days; with Mus musculus [18] (10 mg/kg), 7.3 days and 7.5 days and 4.7 days. Also, the IC50 in the experiment with L1210 [21] came out at 2.2 nM; in the experiment on L1210 [6] (Mus musculus, L1210, 48 h) it was 2.1 nM.

Turning to `Cc1c(CN(C=O)c2ccc(Cl)c(Cl)c2)ccc2nc(N)nc(N)c12`, the Delta MST in the experiment on Plasmodium berghei [3] is 5.3 days; with Plasmodium berghei [10], 29.9 days; in the experiment with Plasmodium berghei [13] (20 mg/kg), 9.9 days and 9.4 days; in the experiment on Mus musculus [23], 9.9 days; with Plasmodium berghei [12] (10 mg/kg), 7.7 days and 5.3 days and 3.9 days. The IC50 in the experiment with L1210 [6] (Mus musculus, L1210, 48 h) came to 21 nM; in the experiment on L1210 [6], 26 nM.

Consider `CC(=O)O.Nc1nc(N)c2cc(CN(N=O)c3ccc(Cl)c(Cl)c3)ccc2n1.O`, for which the “Delta MST” value was 28.7 days in the experiment with Mus musculus [24]; 22.8 days in the experiment on Mus musculus [25]; 2 days in the experiment on Plasmodium berghei [3]; 9.9 days and 9.8 days in the experiment on Plasmodium berghei [10] (40 mg/kg); 6.7 days and 6.8 days in the experiment with Plasmodium berghei [13] (20 mg/kg); 12.3 days and 12 days with Plasmodium berghei [11] (80 mg/kg). The “Delta MST” value with Plasmodium berghei [12] (10 mg/kg) is 3.7 days and 4 days. This compound also returned an SD90 in the experiment filed under Mus musculus [2] of 0.25 mg/kg/day. Further, the IC50 turned out to be 40 nM in the experiment on L1210 [6] (Mus musculus, L1210, 48 h) and 70 nM in the experiment on L1210 [6].

Take `CC(=O)O.Nc1nc(N)c2cc(CNc3cc(Cl)cc(Cl)c3)ccc2n1.O.O`: the “Delta MST” value is 0.3 days with Mus musculus [17]; 6.9 days and 4.7 days with Mus musculus [26]; 13.7 days with Mus musculus [27]; 0.7 days in the experiment with Mus musculus [22]; 0.3 days in the experiment with Mus musculus [18]; 12.9 days and 6.9 days in the experiment with Mus musculus [28]. This compound displayed an SD90 in the experiment listed under Mus musculus [2] of 51 mg/kg/day. Further, the IC50 in the experiment with L1210 [6] (Mus musculus, L1210, 48 h) turned out to be 120 nM; in the experiment on L1210 [6] it was 74 nM.

Regarding `Nc1nc(N)c2c(Cl)c(CN(N=O)c3ccc(Cl)c(Cl)c3)ccc2n1`, the “Delta MST” value with Mus musculus [29] is 13.4 days; in the experiment with Plasmodium berghei [10], 8.1 days; with Plasmodium berghei [13] (20 mg/kg), 6.1 days and 6.3 days; with Mus musculus [30] it was 21.9 days; in the experiment on Plasmodium berghei [12] it was 3.5 days.
